Key:
Assay type in all cases: cell-based
[1] = target: T1, Adenosine receptor A1 (Homo sapiens) (UniProt P30542); assay: Displacement of [3H]R-PIA from human adenosine A1 receptor expressed CHO cells at 10 uM after 60 mins by gamma counting relative to NECA
T1 sequence (whole entry): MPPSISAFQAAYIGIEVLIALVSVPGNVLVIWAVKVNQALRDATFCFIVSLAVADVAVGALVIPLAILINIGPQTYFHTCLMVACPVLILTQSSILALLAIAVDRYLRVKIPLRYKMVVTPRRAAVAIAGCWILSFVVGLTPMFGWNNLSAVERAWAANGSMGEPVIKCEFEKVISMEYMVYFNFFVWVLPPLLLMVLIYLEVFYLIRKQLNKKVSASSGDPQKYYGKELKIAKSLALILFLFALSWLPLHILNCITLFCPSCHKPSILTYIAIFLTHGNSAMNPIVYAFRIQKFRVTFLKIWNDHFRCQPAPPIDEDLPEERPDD
Outline: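 Membranes from CHO cells stably expressing human A1AR were incubated with 1 nM [3H]PIA at 25 °C for 60 min in 50 mM Tris–HCl (pH 7.4) with 10 mM MgCl2. Nonspecific binding was defined with CPA. Results are mean ± sem, n = 3–5.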

[2] = target: Adenosine receptor A2a (Homo sapiens) (UniProt P29274); assay: Displacement of [3H]CGS 21680 from human adenosine A2A receptor expressed HEK293 cells at 10 uM after 60 mins by gamma counting relative to NECA
Outline: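 Membranes from HEK-293 cells stably expressing human A2AAR were incubated with 15 nM [3H]CGS21680 at 25 °C for 60 min in 50 mM Tris–HCl (pH 7.4) with 10 mM MgCl2. Incubation was stopped by GF/B filtration. Results are mean ± sem, n = 3–5.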

[3] = target: T2, Adenosine receptor A3 (Homo sapiens) (UniProt P0DMS8); assay: Displacement of [125I]I-AB-MECA from human adenosine A3 receptor expressed CHO cells at 10 uM after 60 mins by gamma counting relative to NECA
T2 sequence (whole entry): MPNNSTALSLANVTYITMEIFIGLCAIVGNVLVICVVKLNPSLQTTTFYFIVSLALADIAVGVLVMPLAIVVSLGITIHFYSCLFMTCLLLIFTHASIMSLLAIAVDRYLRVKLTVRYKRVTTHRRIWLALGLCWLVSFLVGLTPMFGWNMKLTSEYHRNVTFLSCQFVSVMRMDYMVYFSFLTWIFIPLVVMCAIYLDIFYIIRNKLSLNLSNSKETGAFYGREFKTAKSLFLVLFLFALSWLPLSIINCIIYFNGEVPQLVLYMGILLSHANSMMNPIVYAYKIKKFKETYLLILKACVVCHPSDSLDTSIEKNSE
Outline: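 Competition binding used membranes from CHO cells stably expressing human A3AR with 0.5 nM [125I]I-AB-MECA and test nucleoside in 50 mM Tris–HCl (pH 7.4) with 10 mM MgCl2 and 1 mM EDTA, at 25 °C for 60 min. Nonspecific binding was defined with Cl-IB-MECA. Percent inhibition was taken at a single concentration. Results are mean ± sem, n = 3–5.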

Sequence of Adenosine receptor A2a (Homo sapiens) (P29274 whole entry): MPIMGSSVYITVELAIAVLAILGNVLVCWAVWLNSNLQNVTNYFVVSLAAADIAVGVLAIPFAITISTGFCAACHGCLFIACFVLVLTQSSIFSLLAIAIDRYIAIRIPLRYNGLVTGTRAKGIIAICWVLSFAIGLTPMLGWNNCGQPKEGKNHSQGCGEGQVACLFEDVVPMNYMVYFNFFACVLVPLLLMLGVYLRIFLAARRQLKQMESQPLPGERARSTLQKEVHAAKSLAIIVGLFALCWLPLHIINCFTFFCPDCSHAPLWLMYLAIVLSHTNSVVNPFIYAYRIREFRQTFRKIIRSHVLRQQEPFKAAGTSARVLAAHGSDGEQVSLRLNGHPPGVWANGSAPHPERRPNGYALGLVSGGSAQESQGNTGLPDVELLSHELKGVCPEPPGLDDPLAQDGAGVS

| SMILES | inhibition [1] | inhibition [2] | inhibition [3] |
| --- | --- | --- | --- |
| O[C@@H]1[C@H](O)CS[C@H]1Cn1cnc2c(NCc3cccc(I)c3)ncnc21 | 9.6% | 18.2% | 13.9% |
| O[C@@H]1[C@H](O)CS[C@H]1Cn1cnc2c(NCc3cccc(Br)c3)ncnc21 | 6.6% | 25.8% | 6.1% |
| O[C@@H]1[C@H](O)CS[C@H]1Cn1cnc2c(NCc3cccc(F)c3)nc(Cl)nc21 | 7.9% | 12% | 17.6% |
| O[C@@H]1[C@H](O)CS[C@H]1Cn1cnc2c(NCc3cccc(I)c3)nc(Cl)nc21 | 16.4% | 18.4% | 10% |
| O[C@@H]1[C@H](O)CS[C@H]1Cn1cnc2c(NCc3cccc(Br)c3)nc(Cl)nc21 | 23.6% | 2% | 21% |
| O[C@@H]1[C@H](O)CS[C@H]1Cn1cnc2c(NCc3cccc(F)c3)ncnc21 | 0.3% | 14% | 8.7% |
| O[C@@H]1[C@H](O)CS[C@H]1Cn1cnc2c(NCc3cccc(Cl)c3)ncnc21 | 3.3% | 13% | 8.9% |
| O[C@@H]1[C@H](O)CS[C@H]1Cn1cnc2c(NCc3cccc(Cl)c3)nc(Cl)nc21 | 3.2% | 11% | 13.6% |

Source: ChEMBL document CHEMBL1250540, “Design, synthesis, and binding of homologated truncated 4'-thioadenosine derivatives at the human A3 adenosine receptors” (Bioorg Med Chem, 2010)
